Converted amounts (≈) assume the structure as drawn.
Columns and labels:
Assay type in all cases: functional
[1] = tested on: Aspergillus fumigatus; assay: Antifungal activity against Aspergillus fumigatus RCMB 02568 assessed as absence of turbidity after 48 hrs; details: RCMB 02568, 48 h
In short: (§1)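 Broth microdilution in Sabouraud liquid medium. DMF stocks at 1000 µg/mL were diluted in broth to give twofold serial dilutions over 500–0.007 µg/mL. Fungal inoculum was about 10^4 CFU/mL in 96-well plates, sealed and incubated at 25 °C for 48 h in a humid chamber. MIC was taken as the lowest concentration with no visible turbidity. DMF and uninoculated-medium controls were included.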

[2] = tested on: Streptococcus pneumoniae; assay: Antimicrobial activity against Streptococcus pneumoniae RCMB 010010 assessed as absence of turbidity after 24 hrs; details: RCMB 010010, 24 h
In short: as §1, with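 “Müller–Hinton broth.” for “Sabouraud liquid medium.”, “Bacterial” for “Fungal”, “10^6” for “10^4”, “37” for “25”, “24” for “48”, “included. Only compounds giving zones >10 mm were tested.” for “included.”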

[3] = tested on: Streptococcus pneumoniae; assay: Antimicrobial activity against Streptococcus pneumoniae RCMB 010010 assessed as inhibition zone at 5 mg/ml after 24 hrs; details: RCMB 010010, 24 h, read-out: IZ
In short: (§2)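 Agar diffusion on nutrient agar seeded with 10^6 CFU/mL bacteria. Filter-paper disks were loaded with 100 µL of a 5 mg/mL compound solution in DMF, with a DMF-only control. Incubation was 37 °C for 24 h. Inhibition zone in mm (mean ± SD, triplicate plates) was measured beyond the 6 mm diameter.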

[4] = tested on: Geotrichum candidum; assay: Antifungal activity against Geotrichum candidum RCMB 05097 assessed as inhibition zone at 5 mg/ml after 48 hrs; details: RCMB 05097, 48 h, read-out: IZ
In short: (§3)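 Disk diffusion on nutrient agar seeded with 10^4 CFU/mL fungus. Sterile filter-paper disks carried 100 µL of a 5 mg/mL DMF solution, and DMF alone served as control. Plates were incubated at 25 °C for 48 h. Mean inhibition zone in mm ± SD was read beyond the 6 mm diameter, in triplicate.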

[5] = tested on: Bacillus subtilis; assay: Antimicrobial activity against Bacillis subtilis RCMB 010067 assessed as inhibition zone at 5 mg/ml after 24 hrs; details: RCMB 010067, 24 h, read-out: IZ; in short: as §2
[6] = tested on: Syncephalastrum racemosum; assay: Antifungal activity against Syncephalastrum racemosum RCMB 05922 assessed as absence of turbidity after 48 hrs; details: RCMB 05922, 48 h
[7] = tested on: Klebsiella pneumoniae; assay: Antimicrobial activity against Klebsiella pneumoniae RCMB 010093 assessed as absence of turbidity after 24 hrs
In short: as §1, with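 “Müller–Hinton broth.” for “Sabouraud liquid medium.”, “Bacterial” for “Fungal”, “10^6” for “10^4”, “37” for “25”, “24” for “48”, “included. Only compounds giving zones >10 mm were tested.” for “included.”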

[8] = tested on: Escherichia coli; assay: Antimicrobial activity against Escherichia coli RCMB 010052 assessed as absence of turbidity after 24 hrs
In short: as §1, with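 “Müller–Hinton broth.” for “Sabouraud liquid medium.”, “Bacterial” for “Fungal”, “10^6” for “10^4”, “37” for “25”, “24” for “48”, “included. Only compounds giving zones >10 mm were tested.” for “included.”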

[9] = tested on: Staphylococcus epidermidis; assay: Antimicrobial activity against Staphylococcus epidermidis RCMB 010024 assessed as absence of turbidity after 24 hrs; details: RCMB 010024, 24 h
In short: as §1, with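 “Müller–Hinton broth.” for “Sabouraud liquid medium.”, “Bacterial” for “Fungal”, “10^6” for “10^4”, “37” for “25”, “24” for “48”, “included. Only compounds giving zones >10 mm were tested.” for “included.”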

[10] = tested on: Bacillus subtilis; assay: Antimicrobial activity against Bacillis subtilis RCMB 010067 assessed as absence of turbidity after 24 hrs; details: RCMB 010067, 24 h
In short: as §1, with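 “Müller–Hinton broth.” for “Sabouraud liquid medium.”, “Bacterial” for “Fungal”, “10^6” for “10^4”, “37” for “25”, “24” for “48”, “included. Only compounds giving zones >10 mm were tested.” for “included.”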

[11] = tested on: Staphylococcus epidermidis; assay: Antimicrobial activity against Staphylococcus epidermidis RCMB 010024 assessed as inhibition zone at 5 mg/ml after 24 hrs; details: RCMB 010024, 24 h, read-out: IZ; in short: as §2
[12] = tested on: Aspergillus fumigatus; assay: Antifungal activity against Aspergillus fumigatus RCMB 02568 assessed as inhibition zone at 5 mg/ml after 48 hrs; details: RCMB 02568, 48 h, read-out: IZ; in short: as §3
[13] = tested on: Escherichia coli; assay: Antimicrobial activity against Escherichia coli RCMB 010052 assessed as inhibition zone at 5 mg/ml after 24 hrs; details: RCMB 010052, 24 h, read-out: IZ; in short: as §2
[14] = tested on: Geotrichum candidum; assay: Antifungal activity against Geotrichum candidum RCMB 05097 assessed as absence of turbidity after 48 hrs; details: RCMB 05097, 48 h; in short: as §1
[15] = tested on: Syncephalastrum racemosum; assay: Antifungal activity against Syncephalastrum racemosum RCMB 05922 assessed as inhibition zone at 5 mg/ml after 48 hrs; details: RCMB 05922, 48 h, read-out: IZ
[16] = tested on: Klebsiella pneumoniae; assay: Antimicrobial activity against Klebsiella pneumoniae RCMB 010093 assessed as inhibition zone at 5 mg/ml after 24 hrs; details: for zone of inhibition at 5000 µg/mL: RCMB 010093, 24 h, read-out: IZ; in short: as §2
[17] = tested on: Proteus vulgaris; assay: Antimicrobial activity against Proteus vulgaris RCMB 010085 assessed as inhibition zone at 5 mg/ml after 24 hrs; in short: as §2
[18] = tested on: Proteus vulgaris; assay: Antimicrobial activity against Proteus vulgaris RCMB 010085 assessed as absence of turbidity after 24 hrs
In short: as §1, with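 “Müller–Hinton broth.” for “Sabouraud liquid medium.”, “Bacterial” for “Fungal”, “10^6” for “10^4”, “37” for “25”, “24” for “48”, “included. Only compounds giving zones >10 mm were tested.” for “included.”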

Compound | MIC [1] [µg/mL] | MIC [2] [µg/mL] | zone of inhibition at 5000 µg/mL [3] [mm] | zone of inhibition at 5000 µg/mL [4] [mm] | zone of inhibition at 5000 µg/mL [5] [mm] | MIC [6] [µg/mL] | MIC ([7]; RCMB 010093, 24 h) [µg/mL] | MIC ([8]; RCMB 010052, 24 h) [µg/mL] | MIC [9] [µg/mL] | MIC [10] [µg/mL] | zone of inhibition at 5000 µg/mL [11] [mm] | zone of inhibition at 5000 µg/mL [12] [mm] | zone of inhibition at 5000 µg/mL [13] [mm] | MIC [14] [µg/mL] | zone of inhibition at 5000 µg/mL [15] [mm] | zone of inhibition at 5000 µg/mL [16] [mm] | other results
Cc1noc(NS(=O)(=O)c2ccc(NC(=O)/C(C#N)=C/N(C)C)cc2)c1C | 7.81 (≈ 20.1 µM) | 1.95 (≈ 5.01 µM) | 20 | 21.3 | 21.4 | 0.98 (≈ 2.52 µM) | 15.6 (≈ 40.1 µM) | 31.2 (≈ 80.2 µM) | 7.81 (≈ 20.1 µM) | 0.98 (≈ 2.52 µM) | 18.2 | 18.3 | 16.3 | 0.98 (≈ 2.52 µM) | 21.1 | 17.1 | –
CCOc1ccc(N/N=C(\C#N)C(=O)Nc2ccc(S(=O)(=O)Nc3onc(C)c3C)cc2)cc1 | 3.9 (≈ 8.08 µM) | 1.95 (≈ 4.04 µM) | 19.6 | 21.4 | 20 | 3.9 (≈ 8.08 µM) | 31.2 (≈ 64.8 µM) | 31.2 (≈ 64.8 µM) | 7.81 (≈ 16.2 µM) | 1.95 (≈ 4.04 µM) | 17.6 | 19.3 | 15.9 | 0.98 (≈ 2.03 µM) | 18.6 | 16.3 | –
C[C@@H]1[C@H](O)[C@@H](C)/C=C/C=C/C=C/C=C/C=C/C=C/C=C/[C@H](O[C@@H]2O[C@H](C)[C@@H](O)[C@H](N)[C@@H]2O)C[C@@H]2O[C@](O)(C[C@@H](O)C[C@@H](O)[C@H](O)CC[C@@H](O)C[C@@H](O)CC(=O)O[C@H]1C)C[C@H](O)[C@H]2C(=O)O [AMPHOTERICIN B] | 0.12 (≈ 0.13 µM) | – | – | 28.7 | – | 7.81 (≈ 8.45 µM) | – | – | – | – | – | 23.7 | – | 0.007 (≈ 0.00758 µM) | 19.7 | – | –
Cc1noc(NS(=O)(=O)c2ccc(NC(=O)c3c(Nc4ccccc4)sc(C#N)c3N)cc2)c1C | 31.2 (≈ 61.4 µM) | 62.5 (≈ 123 µM) | 15.2 | 17.3 | 17.4 | 62.5 (≈ 123 µM) | 125 (≈ 246 µM) | 500 (≈ 983 µM) | 125 (≈ 246 µM) | 15.6 (≈ 30.7 µM) | 14.2 | 16.3 | 11.2 | 15.6 (≈ 30.7 µM) | 15.2 | 13.6 | –
GENTAMICIN | – | – | – | – | – | – | – | – | – | – | – | – | – | – | – | – | MIC [7]: 0.03 µg/mL; MIC [8]: 1.95 µg/mL; inhibition zone (IZ) [17]: 23.4 mm; MIC [18]: 0.24 µg/mL; inhibition zone (IZ) [16]: 26.3 mm
COc1ccc(N/N=C(\C#N)C(=O)Nc2ccc(S(=O)(=O)Nc3onc(C)c3C)cc2)cc1 | 31.2 (≈ 66.7 µM) | 15.6 (≈ 33.4 µM) | 17.3 | 19.8 | 21.2 | 3.9 (≈ 8.32 µM) | 1.95 (≈ 4.16 µM) | 31.2 (≈ 66.7 µM) | 1.95 (≈ 4.16 µM) | 0.98 (≈ 2.09 µM) | 20.2 | 16.3 | 15.9 | 1.95 (≈ 4.16 µM) | 18.6 | 20.2 | –
Cc1noc(NS(=O)(=O)c2ccc(NC(=O)/C(C#N)=N/Nc3ccccc3)cc2)c1C | 15.6 (≈ 35.6 µM) | 62.5 (≈ 143 µM) | 15.5 | 17.8 | 18.4 | 15.6 (≈ 35.6 µM) | 3.9 (≈ 8.89 µM) | 125 (≈ 285 µM) | 1.95 (≈ 4.45 µM) | 7.81 (≈ 17.8 µM) | 19.8 | 16.5 | 13.5 | 7.81 (≈ 17.8 µM) | 17.3 | 19.1 | –

Source: ChEMBL document CHEMBL3351454, “Design, synthesis, antimicrobial evaluation and molecular docking studies of some new thiophene, pyrazole and pyridone derivatives bearing sulfisoxazole moiety” (2014)
